Test results from ChEMBL document CHEMBL2434894, “Pyranoxanthones: Synthesis, growth inhibitory activity on human tumor cell lines and determination of their lipophilicity in two membrane models” (Eur J Med Chem, 2013).
Values after ≈ are worked out from the molar mass of the structure shown.

What was measured:
NCI-H460 = assay: Cytotoxicity against human NCI-H460 cells after 48 hrs by SRB assay; type: functional; details: NCI-H460, 48 h
In short: (§1)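 Cells kept in RPMI-1640 with 5% heat-inactivated FBS at 37 °C and 5% CO2, used in exponential growth at >90% viability (Trypan blue). Seeded per well: MCF-7 and NCI-H460 5 × 10³, A375-C5 7.5 × 10³, HL-60 1 × 10⁴. After 24 h, serial dilutions (0–150, where possible) were given for 48 h; DMSO ≤0.25%. Plates were TCA-fixed (10% adherent, 16.7% HL-60), SRB-stained and read at 510 nm. GI50 taken from curves; mean ± SE, ≥3 experiments; doxorubicin as positive control.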

[1] = Cytotoxicity against human A375-C5 cells after 48 hrs by SRB assay; type: functional; details: A375-C5, 48 h; in short: as §1
[2] = Partition coefficient, log Kp of the compound in micelle-HEPES buffer at pH 7.4; type: physicochemical
MCF7 = assay: Cytotoxicity against human MCF7 cells after 48 hrs by SRB assay; type: functional; details: MCF7, 48 h; in short: as §1
[3] = Partition coefficient, log Kp of the compound in liposome-HEPES buffer at pH 7.4; type: physicochemical; details: artificial membrane
HL-60 = assay: Cytotoxicity against human HL60 cells after 48 hrs by SRB assay; type: functional; details: HL-60, 48 h; in short: as §1
L1210 = assay: Cytotoxicity against mouse L1210 cells; type: functional, cell-based
KB = assay: Cytotoxicity against human KB cells; type: functional, cell-based
[4] = Cytotoxicity against Drosophila melanogaster S2 cells; type: functional, cell-based
NCI-H187 = assay: Cytotoxicity against human NCI-H187 cells; type: functional, cell-based
[5] = Cytotoxicity against human BC1 cells; type: functional, cell-based
HCT-116 = assay: Cytotoxicity against human HCT116 cells; type: functional, cell-based
SMMC-7721 = assay: Cytotoxicity against human SMMC7721 cells; type: functional, cell-based
SGC-7901 = assay: Cytotoxicity against human SGC7901 cells; type: functional, cell-based

| log Kp [2] | log Kp [3] | SMILES | GI50 (NCI-H460) | GI50 [1] | GI50 (MCF7) | GI50 (HL-60) | also measured |
| --- | --- | --- | --- | --- | --- | --- | --- |
| 3.83 | 3.88 | COc1c2c(cc3c(=O)c4ccccc4oc13)C=CC(C)(C)O2 | > 150 µM | > 150 µM | > 150 µM |  |  |
| 3.76 | 3.54 | COc1c2c(cc3oc4ccccc4c(=O)c13)C=CC(C)(C)O2 | 42.9 µM | 47.4 µM |  | 9.6 µM |  |
| 4.1 | 4.14 | CC1(C)C=Cc2c(ccc3oc4ccccc4c(=O)c23)O1 | 44.5 µM | 37.9 µM | 50.9 µM | 36.7 µM |  |
|  |  | COc1cc(OC)c2c(=O)c3c(O)c4c(c(OC)c3oc2c1OC)OC(C)(C)C=C4 |  |  |  |  | IC50 (L1210): 3.51 µg/mL (≈ 8.47 µM) |
| 4.02 |  | CC1(C)C=Cc2c(cc(O)c3c(=O)c4ccccc4oc23)O1 | > 150 µM |  | > 150 µM |  |  |
|  |  | COc1c(O)cc2c(=O)c3c(O)c4c(cc3oc2c1CC=C(C)C)OC(C)(C)C=C4 [MANGLEXANTHONE] |  |  |  |  | IC50 (KB): 1.9 µM |
| 3.88 | 3.92 | COc1c2c(cc3c(=O)c4ccccc4oc13)OC(C)(C)CC2 | 47.3 µM | 42.5 µM | 45.1 µM | 31.8 µM |  |
|  |  | CC1(C)CCc2cc3oc4cc(O)cc(O)c4c(=O)c3c(O)c2O1 |  |  |  |  | IC50 [4]: 6.3 µg/mL (≈ 19.2 µM) |
| 4.28 |  | CC1(C)CCc2cc(O)c3c(=O)c4ccccc4oc3c2O1 | > 50 µM | > 50 µM | > 50 µM | > 50 µM |  |
| 4.15 | 4.17 | CC1(C)C=Cc2cc3oc4ccccc4c(=O)c3c(O)c2O1 | 31.7 µM | 29.6 µM | 39.6 µM | 38.9 µM |  |
| 4.08 |  | CC1(C)C=Cc2cc(O)c3c(=O)c4ccccc4oc3c2O1 |  | > 100 µM |  | 6.4 µM |  |
|  |  | CC(C)=CCc1c(O)cc2oc3cc(O)c4c(c3c(=O)c2c1O)CCC(C)(C)O4 |  |  |  |  | IC50 (NCI-H187): 3.9 µg/mL (≈ 9.84 µM); IC50 (KB): 3.9 µg/mL; IC50 [5]: 3.9 µg/mL (≈ 9.84 µM) |
| 4.32 |  | CC1(C)CCc2c(cc3oc4ccccc4c(=O)c3c2O)O1 |  |  |  |  |  |
| 3.5 | 3.42 | CC1(C)C=Cc2ccc3c(=O)c4ccccc4oc3c2O1 | 32.9 µM | 6.2 µM | 13.3 µM | 3.2 µM |  |
|  |  | COc1ccc2c(=O)c3c(OC)c4c(c(OC)c3oc2c1OC)OC(C)(C)C=C4 |  |  |  |  | IC50 (L1210): 4.23 µg/mL (≈ 10.6 µM) |
|  |  | CC(C)=CCc1c2c(c3oc4cc(O)c(O)cc4c(=O)c3c1O)C=CC(C)(C)O2 [CUDRATRICUXANTHONE] |  |  |  |  | IC50 (HCT-116): 4.1 µM; IC50 (SMMC-7721): 4.1 µM; IC50 (SGC-7901): 4.1 µM |
| 3.46 | 3.08 | COc1cc2c(c3oc4ccccc4c(=O)c13)OC(C)(C)CC2 |  | > 100 µM | > 100 µM | 30.9 µM |  |
|  |  | COc1cccc2c1C(=O)c1c(O)c3c(c(O)c1C2=O)C[C@@](O)(C(=O)CO)C[C@@H]3O[C@H]1C[C@H](N)[C@H](O)[C@H](C)O1 [DOXORUBICIN] |  |  |  | 0.028 µM |  |
| 3.58 | 3.09 | COc1c2c(cc3oc4ccccc4c(=O)c13)CCC(C)(C)O2 | > 150 µM | > 150 µM |  | 37.6 µM |  |
| 3.33 | 3.32 | COc1cc2c(c3oc4ccccc4c(=O)c13)OC(C)(C)C=C2 |  | 69.5 µM |  | 9.6 µM |  |
| 4.06 |  | CC1(C)C=Cc2c(cc3oc4ccccc4c(=O)c3c2O)O1 | > 150 µM |  | > 150 µM |  |  |
| 4.27 |  | CC1(C)CCc2c(cc(O)c3c(=O)c4ccccc4oc23)O1 |  |  |  |  |  |
| 3.29 | 3.06 | CC1(C)C=Cc2c(cc3c(=O)c4ccccc4oc3c2O)O1 | > 150 µM | > 150 µM | 108 µM | > 70 µM |  |
| 3.88 | 3.96 | CC1(C)CCc2cc3oc4ccccc4c(=O)c3c(O)c2O1 | > 150 µM | > 150 µM | > 150 µM | 26.1 µM |  |
| 4.07 | 3.94 | COc1c2c(cc3c(=O)c4ccccc4oc13)OC(C)(C)C=C2 |  |  |  | 11.8 µM |  |
